# High-throughput results from PubChem.
# HKDC1 inhibitor: HKDC1 (human) hexokinase inhibition. recombinant HKDC1, G6PDH/diaphorase resazurin coupled fluorescence. hit rate 0.16% among 340,000. inhibition, % at 20 µM;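 active = inhibition above about 35% when tested at 20 µM, limit read from the data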;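 note: plate controls were DMSO wells with enzyme for no effect and DMSO wells lacking enzyme for full effect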
#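 Material: recombinant HKDC1 hexokinase; Amount: HKDC1 at 5 µg/mL; Medium: Tris pH 8.0 buffer with MgCl2, Tween-20, BSA, BME; Schedule: 90 min reaction incubation at room temperature, dark; Technique: coupled resazurin fluorescence, excitation 525 nm, emission 613 nm.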
# G6PDH counter: L. mesenteroides G6PDH inhibition counter-screen | Purified L. mesenteroides G6PDH, diaphorase/resazurin coupled fluorescence, 45 min | inhibition, % at 5 µM | hit rate 0.12% among 200,000 | AID 1020; in the data active = inhibition above about 50%
# PfGluPho inh: PfG6PD (Plasmodium falciparum) enzyme inhibition | hit rate 0.78% among 350,000 | inhibition, % at 20 µM | AID 504690 | PfGluPho enzyme, NADPH resazurin-diaphorase fluorescence;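 active = inhibition reaching at least a set limit at 20 µM in the primary screen, cut at about 59% in these data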;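 note: 0% = DMSO wells with substrate and 100% = DMSO wells lacking glucose-6-phosphate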
# Diaph inh CS: diaphorase inhibition or chemical oxidation counter-screen. diaphorase resazurin-to-resorufin fluorescence, NADH, 16 min; bacterial (C. kluyveri) enzyme, not human. hit rate 0.69% among 190,000. inhibition, % at 20 µM;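 active = primary screen inhibition at 20 µM above a set limit, cut at about 50% in these data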;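 note: plate controls were DMSO with full reaction for no effect and wells lacking NADH for full effect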
#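 Test system: Clostridium kluyveri diaphorase enzyme / Quantity: diaphorase at 0.14 U/mL in enzyme working solution / Incubation: 16-min room-temperature incubation before reading / Benchmarks: NADH-free wells as positive control, DMSO-only neutral wells / Signal: resorufin fluorescence 544/590 nm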
# PfG6PD confirm: PfG6PD inhibition, single-dose confirmed; shares compounds with PfGluPho inh; recombinant PfGluPho, NADPH-diaphorase-resazurin fluorescence; inhibition, % at 20 µM; hit rate 34% among 2,400; AID 504753;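 active = inhibition of at least 50% at 20 µM in any single replicate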;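 note: 0% = DMSO with substrate and 100% = DMSO lacking glucose-6-phosphate substrate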
# Diaphorase 10uM: diaphorase inhibition or oxidation at 10 uM NADPH | hit rate 39% among 820 | shares compounds with PfGluPho inh | AID 504862 | diaphorase-coupled resazurin reduction, fluorescence, NADPH 10 uM | inhibition, % at 20 µM;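 active = average inhibition reaching 50% or more with the compound at 20 µM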;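 note: resorufin red fluorescence formed as diaphorase reduces resazurin using NADPH; 0% = DMSO with enzyme and 100% = DMSO without enzyme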
# Diaphorase 30uM: inhibits diaphorase or oxidizes, flagging false PfG6PD hits; Diaphorase/resazurin coupled assay, resorufin fluorescence, 30 uM NADPH; inhibition, % at 20 µM; hit rate 29% among 820; shares compounds with PfGluPho inh;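 active = inhibition averaging 50% or more, tested at 20 µM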;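 note: 0% = DMSO with enzyme and 100% = DMSO wells lacking diaphorase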
# * = called active by the depositor; nt = not tested or not shown. Most compounds without a hit are left out; they make up all but 1.3% or so of the library.
SMILES,HKDC1 inhibitor,G6PDH counter,PfGluPho inh,Diaph inh CS,PfG6PD confirm,Diaphorase 10uM,Diaphorase 30uM
Cc1cccc(S(=O)(=O)Nc2ccc(C)c3c2OC(C)(C)C3)c1,0.8,1.8,107.1*,-2.5,48.6,nt,nt
COc1ccc(OC)c(C2=Nn3c(nnc3-c3cc(OC)c(OC)c(OC)c3)SC2)c1,-1.0,13.1,97.8*,25.0,88.8*,81.5*,69.8*
CC(=O)OCCN(C)c1cc(SC(C)C)c2nonc2c1[N+](=O)[O-],-1.4,13.7,12.0,11.4,nt,nt,nt
NNC(=O)CN1C(c2ccccc2Br)=Nc2ccc(Br)cc2C1c1ccccc1 (configuration not stated),0.4,7.9,88.4*,6.7,59.6*,53.7*,34.2
CN1CCN(C(=S)NC(=O)c2ccc(Br)cc2)CC1,-0.2,nt,-4.1,nt,nt,nt,nt
O=C(NNC(=O)c1ccccc1-n1cccc1)c1ccc(Cl)nc1,-5.2,nt,-15.3,nt,nt,nt,nt
O=C1/C(=N\S(=O)(=O)c2cccs2)C([n+]2cccc(Cc3ccccc3)c2)=C([O-])c2ccccc21,5.6,nt,63.0*,nt,25.6,nt,nt
Nc1ccccc1SC(CC(=O)c1ccccc1)c1cccc([N+](=O)[O-])c1 (configuration not stated),nt,nt,70.3*,nt,22.5,nt,nt
CC1(C)Cc2c(C#N)c(NCC3CCCO3)nc(-c3ccco3)c2CO1 (configuration not stated),-2.7,-0.4,19.6,13.1,nt,nt,nt
Cc1ccc(C)c(CN2C(=O)COc3ccc(C(=O)c4ccccc4C(=O)O)cc32)c1,3.5,2.3,61.3*,25.4,39.8,nt,nt
COC(=O)c1cc(=O)n(Cc2ccccc2)c(=NCc2ccccc2)s1,nt,-0.4,nt,-3.6,nt,nt,nt
CCCCC[n+]1ccn(C2=C([O-])c3ccccc3C(=O)/C2=N\S(=O)(=O)c2ccc(Br)cc2)c1,14.0,nt,23.8,nt,nt,nt,nt
CCSc1nc2c([nH]1)c(=O)n(C)c(=S)n2C,-1.4,nt,62.1*,nt,40.9,nt,nt
CCCCN(C(=O)c1oc2ccc(OCC)cc2c1C)c1c(N)n(CC(C)C)c(=O)[nH]c1=O,-1.5,nt,3.7,nt,nt,nt,nt
O=C(Cn1cnc2ccccc2c1=O)NCCC(=O)Nc1ccc(F)cc1,-7.3,nt,-4.1,nt,nt,nt,nt
CCn1c(NC(=O)c2ccc(C)cc2)c2ccccc2nc1=O,-2.7,-11.9,72.0*,-3.5,36.1,nt,nt
O=C1C(=O)c2ccccc2C([O-])=C1[n+]1ccccc1,10.2,nt,-16.1,nt,nt,nt,nt
CON(C)S(=O)(=O)NC(=O)C1=C(N2CCCC2)COC1=O,-5.5,nt,-1.9,nt,nt,nt,nt
Nc1cc(Cl)ccc1N1CCCCC1,-6.7,10.6,-4.3,19.7,nt,nt,nt
CCn1c(O)c(C=Nc2ccccc2)sc1=S,-1.2,-3.4,68.2*,8.9,14.9,nt,nt
CN(C)c1ccc2nc3ccc(=O)cc-3sc2c1,nt,nt,78.3*,nt,49.2*,24.0,28.5
Cc1[nH]c2ccccc2c1/C=N/NC(=O)c1cccc(S(=O)(=O)Nc2ccccc2Cl)c1,2.5,-21.3,83.2*,19.5,68.3*,64.9*,48.3
CCN1C(=O)C(=O)N(CC(=O)Nc2cccc(C(F)(F)F)c2)C1=O,-0.7,nt,10.5,nt,nt,nt,nt
CC(=O)c1c(NCc2ccccc2)nc(=O)n(-c2ccccc2)c1C,4.6,3.4,-15.7,8.9,nt,nt,nt
O=C(CN1C(=O)CNC1=O)Nc1ccc(Cl)cc1,-10.2,nt,-1.4,nt,nt,nt,nt
SMILES,HKDC1 inhibitor,G6PDH counter,PfGluPho inh,Diaph inh CS,PfG6PD confirm,Diaphorase 10uM,Diaphorase 30uM
NC(=O)C1CCN(CC(=O)Nc2ccccc2Sc2ccc(Cl)cc2)CC1,-7.7,14.1,65.5*,14.3,40.4,nt,nt
O=C(CSc1nc2ccccc2o1)N/N=C/c1ccccc1,-5.6,-1.9,69.3*,5.7,68.3*,61.5*,52.4*
O=C(Cn1sc2ccccc2c1=O)Nc1ccc(F)cc1,nt,nt,125.0*,nt,106.4*,-13.3,15.3
N#CC1=C2SCN(Cc3ccco3)CN2C(=O)CC1c1ccc(Cl)cc1 (configuration not stated),16.7,29.3,54.2,42.9,nt,nt,nt
CCOC(=O)c1sc(=S)n(C)c1NC(=O)c1ccccc1,-12.5,4.1,64.1*,10.6,27.7,nt,nt
COc1ccc(CSCC(=O)N/N=C/c2ccccc2OCc2ccccc2)cc1,-1.6,0.2,89.5*,12.4,20.1,nt,nt
Cc1cc(C)cc(NS(=O)(=O)CCCS(=O)(=O)Nc2cc(C)cc(C)c2)c1,2.4,nt,-2.5,nt,nt,nt,nt
CC1(C)Cc2[nH]c(=S)c(C#N)cc2CO1,0.8,0.2,62.8*,1.9,29.9,nt,nt
Cc1nc2oc3c(NCC4CCCO4)ncnc3c2c2c1COC(C)(C)C2 (configuration not stated),17.7,7.7,13.2,17.5,nt,nt,nt
COc1cc(NCCCn2ccc(NC(=O)OCc3ccccc3)nc2=O)cc(OC)c1OC,17.9,nt,79.8*,nt,74.1*,-4.1,4.7
